What was measured:
[1] = target: T1, bovine rod photoreceptor CNG channel α subunit (Bos taurus, UniProt Q00194); assay: Inside-out patch clamp of rod CNG channels expressed in Xenopus oocytes; type: biochemical; conditions: for effect on cGMP sensitivity (K 1/2 for cGMP): 10 μM genistein, 10 μM lavendustin A, 25 μM erbstatin
T1 sequence (Q00194 1-690): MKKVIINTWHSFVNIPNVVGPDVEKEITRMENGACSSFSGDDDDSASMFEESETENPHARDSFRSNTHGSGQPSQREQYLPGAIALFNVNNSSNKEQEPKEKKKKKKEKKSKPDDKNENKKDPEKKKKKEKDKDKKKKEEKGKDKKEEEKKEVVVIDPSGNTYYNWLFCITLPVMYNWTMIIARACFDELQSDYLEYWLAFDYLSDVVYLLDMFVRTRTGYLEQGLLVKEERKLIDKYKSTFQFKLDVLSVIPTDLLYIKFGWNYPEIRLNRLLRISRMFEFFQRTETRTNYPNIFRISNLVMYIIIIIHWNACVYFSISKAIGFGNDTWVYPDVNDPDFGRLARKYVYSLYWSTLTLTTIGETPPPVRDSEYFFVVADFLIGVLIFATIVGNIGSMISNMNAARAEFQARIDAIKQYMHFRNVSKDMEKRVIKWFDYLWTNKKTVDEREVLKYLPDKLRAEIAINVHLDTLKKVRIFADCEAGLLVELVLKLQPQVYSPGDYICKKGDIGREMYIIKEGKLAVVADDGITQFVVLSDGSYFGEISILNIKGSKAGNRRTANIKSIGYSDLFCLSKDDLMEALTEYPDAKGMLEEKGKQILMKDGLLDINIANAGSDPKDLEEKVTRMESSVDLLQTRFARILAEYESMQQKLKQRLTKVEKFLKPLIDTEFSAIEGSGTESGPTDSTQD
Summary of the method: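 Inside-out patches from Xenopus oocytes 2–7 d after injection (vitelline membrane removed), 21–24°C, held at −75 mV. Pipette/bath solution: 115 mM NaCl, 5 mM EGTA, 1 mM EDTA, 10 mM HEPES, pH 7.5. Test compound preapplied 1 min to closed channels (±100 μM erbstatin) at 1 or 10 min after excision, or applied at steady state; then 2 mM cGMP. Currents normalized to Imax; Ki, Hill coefficient and cGMP K1/2 (4–5 cGMP levels) fitted to Hill equation; mean ± SEM.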

[2] = target: T2, rat olfactory CNG channels (Rattus norvegicus, UniProt Q00195); type: biochemical; conditions: n = 10 patches
T2 sequence (Q00195 1-664): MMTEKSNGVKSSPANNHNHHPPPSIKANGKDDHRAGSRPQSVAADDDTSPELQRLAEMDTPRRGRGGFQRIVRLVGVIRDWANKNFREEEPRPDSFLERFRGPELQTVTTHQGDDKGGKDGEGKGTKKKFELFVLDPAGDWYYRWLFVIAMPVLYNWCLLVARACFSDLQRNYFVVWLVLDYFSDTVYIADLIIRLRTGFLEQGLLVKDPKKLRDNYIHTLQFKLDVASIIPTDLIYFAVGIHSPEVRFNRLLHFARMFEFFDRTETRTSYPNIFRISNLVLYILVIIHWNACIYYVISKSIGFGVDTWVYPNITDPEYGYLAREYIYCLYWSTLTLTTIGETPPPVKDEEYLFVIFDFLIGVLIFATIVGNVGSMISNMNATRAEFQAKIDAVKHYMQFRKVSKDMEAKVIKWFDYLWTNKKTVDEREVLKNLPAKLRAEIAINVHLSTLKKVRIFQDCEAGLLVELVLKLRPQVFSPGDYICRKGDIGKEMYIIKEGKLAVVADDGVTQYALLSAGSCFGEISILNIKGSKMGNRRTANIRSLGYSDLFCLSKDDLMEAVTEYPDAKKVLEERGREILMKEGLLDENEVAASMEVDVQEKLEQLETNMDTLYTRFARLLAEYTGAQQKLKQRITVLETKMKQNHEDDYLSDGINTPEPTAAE

[3] = tested on: native CNG channels from salamander rod outer segments; assay: Inside-out patches with native CNG channels from rod outer segments; type: biochemical, tiger salamanders (Ambystoma tigrinum); conditions: 100 μM genistein
rod CNG channel = conditions: ref Fodor et al., 1997a; cited from earlier work
[4] = 100 μM genistein, preexposure 1 min, 2 mM cGMP

## O=c1c(-c2ccc(O)cc2)coc2cc(O)ccc12 [daidzein]
[1]; saturating cGMP
  effect on rod CNG channels (maximal current): no effect
[2]
  effect on rat olfactory CNG channels: no effect

## O=CN/C=C/c1cc(O)ccc1O [erbstatin]
[1]; in the presence of ATP
  effect on cGMP sensitivity (K 1/2 for cGMP): increase in cGMP sensitivity

## O=c1c(-c2ccc(O)cc2)coc2cc(O)cc(O)c12 [genistein]
[1]
  time course of inhibition: > 30 s
[1]; 100 μM genistein with 100 μM erbstatin present
  residual current, % of maximal CNG current: 20%
[1]; [4]
  residual current (fraction of total current with normal rapid activation): 4.5%
  steady state current elicited by cGMP: 40 % of control
[1]; 100 μM genistein, without erbstatin
  residual current, % of maximal CNG current: < 5%
[1]; 100 μM genistein, saturating cGMP
  voltage dependence of inhibition: voltage-independent
[1]; 100 μM genistein, single exponential fit
  time constant of slow current activation by cGMP: 10.6 s
[1]; K i for genistein inhibition of CNG current activation by cGMP, in the presence of 1 mM ATP
  Ki: 10.6 ± 1.3 µM
[1]; apparent affinity of genistein for the rod channel, closed to activated channels
  Ki: 5 to 80 µM
[1]; closed channels, residual current
  K i values at 1 versus 10 min after patch excision: do not differ
[1]; high genistein concentrations (e.g., 1 mM)
  extent of inhibition of steady state (fully activated) CNG current: incomplete
[1]; in the absence of ATP
  Hill coefficient for genistein inhibition: 1.9 ± 0.2
  effect on cGMP sensitivity (K 1/2 for cGMP): no effect
[1]; in the presence of ATP
  Hill coefficient for genistein inhibition: 2.0 ± 0.2
  effect on cGMP sensitivity (K 1/2 for cGMP): increase in cGMP sensitivity
[1]; read-out: inhibition of closed channels, 100 μM genistein, without erbstatin
  inhibition at 100 µM: > 95%
[1]; saturating genistein (>100 μM)
  extent of inhibition of closed channels: complete inhibition
[1]; single exponential fit, data not shown
  time constant of inhibition of closed CNG channels: 8.9 s
[1]; unpublished observations
  time required to recover from genistein inhibition: > 60 s
[2]
  effect on rat olfactory CNG channels: no effect
[3]
  effect on cGMP-activated current of native channels: reduced the magnitude of the cGMP-activated current and slowed the activation kinetics

## O=C(O)c1cc(N(Cc2ccccc2O)Cc2cc(O)ccc2O)ccc1O [lavendustin A]
[1]; in the presence of ATP
  effect on cGMP sensitivity (K 1/2 for cGMP): increase in cGMP sensitivity

## CCCCNc1ccc(C(=O)OCCN(C)C)cc1 [tetracaine]
Rod CNG channel
  time of block: < 100 ms
